Values after ≈ are worked out from the molar mass of the structure shown. *1 amine or outer side, *2 acyl side, *3 side chain or, on linkers, in order; H or OH if unused. Where a SMILES comes first, the peptide text is derived from it. [ ]: non-standard residue; d: D form. The star is where a group is joined. X4 = O=C([C@H](Cc1ccc(N(Cc2ccccc2)Cc2ccccc2)cc1)N[*:1])[*:2]; Phe(4-NO2) = N[C@@H](Cc1ccc([N+](=O)[O-])cc1)C(=O)O; X3 = O=C([C@H](Cc1ccc(NCc2ccccc2)cc1)N[*:1])[*:2]; X5 = O=C(C(c1ccccc1)(c1ccccc1)c1ccccc1)*; Phe(4-NH2) = Nc1ccc(C[C@H](N)C(=O)O)cc1; Isobutyryl = CC(C)C(=O)*; Orn = NCCC[C@H](N)C(=O)O; Propionyl = CCC(=O)*
Key:
[1] = system: Staphylococcus aureus; test: Antibacterial activity against Staphylococcus aureus 7323 after 24 to 96 hrs by well microplate assay; assay type: functional
Method in brief: (§1)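 Strains were kept at -70 °C, grown at 30 °C on sheep-blood Columbia agar, and suspended in saline to OD595 0.1, then diluted 10×. Inoculum was added at 2 µL per 100 µL Nutrient Broth with yeast extract (2 g/400 mL). Peptide stocks were 4 g/L in ethanol, diluted to 1000 mg/L in water, then twofold in broth (64–1 mg/L). Plates were held at 30 °C for 24–96 h. MIC was the lowest concentration inhibiting growth.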

[2] = system: Staphylococcus aureus; test: Antibacterial activity against Staphylococcus aureus 7388 after 24 to 96 hrs by well microplate assay; assay type: functional; method in brief: as §1
[3] = system: Enterococcus faecalis; test: Antibacterial activity against Enterococcus faecalis 1131 after 24 to 96 hrs by well microplate assay; assay type: functional; method in brief: as §1
[4] = system: Escherichia coli; test: Antibacterial activity against Escherichia coli ATCC 25922 after 24 to 96 hrs by well microplate assay; assay type: functional; method in brief: as §1
[5] = system: Pseudomonas aeruginosa; test: Antibacterial activity against Pseudomonas aeruginosa AK1 after 24 to 96 hrs by well microplate assay; assay type: functional; method in brief: as §1
[6] = system: Pseudomonas aeruginosa; test: Antibacterial activity against Pseudomonas aeruginosa ATCC 19582 after 24 to 96 hrs by well microplate assay; assay type: functional; method in brief: as §1
[7] = system: Streptococcus mitis; test: Antibacterial activity against Streptococcus mitis BMS after 24 to 96 hrs by well microplate assay; assay type: functional; method in brief: as §1
[8] = system: Streptococcus mitis; test: Antibacterial activity against Streptococcus mitis ATCC 33399 after 24 to 96 hrs by well microplate assay; assay type: functional; method in brief: as §1
[9] = system: coagulase-negative Staphylococcus; test: Antibacterial activity against coagulase-negative Staphylococcus CNS 5277 after 24 to 96 hrs by well microplate assay
[10] = system: coagulase-negative Staphylococcus; test: Antibacterial activity against coagulase-negative Staphylococcus CNS 5115 after 24 to 96 hrs by well microplate assay
[11] = system: coagulase-negative Staphylococcus; test: Antibacterial activity against coagulase-negative Staphylococcus CNS 7368 after 24 to 96 hrs by well microplate assay

SMILES | MIC [1] | MIC [2] | MIC [3] | MIC [4] | MIC [5] | MIC [6] | MIC [7] | MIC [8] | MIC [9] | MIC [10] | MIC [11]
CC(C)C[C@@H]1NC(=O)[C@H](CCCN)NC(=O)[C@H](C(C)C)NC(=O)[C@@H]2CCCN2C(=O)[C@H](Cc2ccccc2)NC(=O)[C@H](CC(C)C)NC(=O)[C@H](CCCN)NC(=O)[C@H](C(C)C)NC(=O)[C@@H]2CCCN2C(=O)[C@H](Cc2ccc(NC(=O)C(c3ccccc3)(c3ccccc3)c3ccccc3)cc2)NC1=O (cyclo(FPV[Orn]L[Phe(4-NH2)](X5)PV[Orn]L)) | > 64 µg/mL | > 64 µg/mL | > 64 µg/mL | > 64 µg/mL | > 64 µg/mL | > 64 µg/mL | 64 µg/mL (≈ 44.9 µM) | > 64 µg/mL | > 64 µg/mL | > 64 µg/mL | > 64 µg/mL
CC(C)C[C@@H]1NC(=O)[C@H](CCCN)NC(=O)[C@H](C(C)C)NC(=O)[C@@H]2CCCN2C(=O)[C@H](Cc2ccccc2)NC(=O)[C@H](CC(C)C)NC(=O)[C@H](CCCN)NC(=O)[C@H](C(C)C)NC(=O)[C@@H]2CCCN2C(=O)[C@H](Cc2ccc(NCc3ccccc3)cc2)NC1=O (cyclo(FPV[Orn]L[X3]PV[Orn]L)) | > 64 µg/mL | 64 µg/mL (≈ 51.3 µM) | > 64 µg/mL | > 64 µg/mL | > 64 µg/mL | > 64 µg/mL | 64 µg/mL (≈ 51.3 µM) | 64 µg/mL (≈ 51.3 µM) | 64 µg/mL (≈ 51.3 µM) | > 64 µg/mL | 64 µg/mL (≈ 51.3 µM)
CC(C)C[C@@H]1NC(=O)[C@H](CCCN)NC(=O)[C@H](C(C)C)NC(=O)[C@@H]2CCCN2C(=O)[C@H](Cc2ccccc2)NC(=O)[C@H](CC(C)C)NC(=O)[C@H](CCCN)NC(=O)[C@H](C(C)C)NC(=O)[C@@H]2CCCN2C(=O)[C@H](Cc2ccc(N(Cc3ccccc3)Cc3ccccc3)cc2)NC1=O (cyclo(FPV[Orn]L[X4]PV[Orn]L)) | > 64 µg/mL | > 64 µg/mL | > 64 µg/mL | > 64 µg/mL | > 64 µg/mL | > 64 µg/mL | 64 µg/mL (≈ 47.9 µM) | 64 µg/mL (≈ 47.9 µM) | 64 µg/mL (≈ 47.9 µM) | > 64 µg/mL | 64 µg/mL (≈ 47.9 µM)
CC(C)C[C@@H]1NC(=O)[C@H](CCCN)NC(=O)[C@H](C(C)C)NC(=O)[C@@H]2CCCN2C(=O)[C@H](Cc2ccccc2)NC(=O)[C@H](CC(C)C)NC(=O)[C@H](CCCN)NC(=O)[C@H](C(C)C)NC(=O)[C@@H]2CCCN2C(=O)[C@H](Cc2ccc(NC(=O)C(C)C)cc2)NC1=O (cyclo(FPV[Orn]L[Phe(4-NH2)](Isobutyryl)PV[Orn]L)) | 32 µg/mL (≈ 26.1 µM) | 16 µg/mL (≈ 13 µM) | 16 µg/mL (≈ 13 µM) | 32 µg/mL (≈ 26.1 µM) | > 64 µg/mL | > 64 µg/mL | 8 µg/mL (≈ 6.52 µM) | 32 µg/mL (≈ 26.1 µM) | 16 µg/mL (≈ 13 µM) | 16 µg/mL (≈ 13 µM) | 16 µg/mL (≈ 13 µM)

Now from value to molecule:

MIC [1] | MIC [2] | MIC [3] | MIC [4] | MIC [5] | MIC [6] | MIC [7] | MIC [8] | MIC [9] | MIC [10] | MIC [11] | SMILES
32 µg/mL (≈ 26.4 µM) | 16 µg/mL (≈ 13.2 µM) | 32 µg/mL (≈ 26.4 µM) | 64 µg/mL (≈ 52.8 µM) | > 64 µg/mL | > 64 µg/mL | 8 µg/mL (≈ 6.6 µM) | 16 µg/mL (≈ 13.2 µM) | 8 µg/mL (≈ 6.6 µM) | 16 µg/mL (≈ 13.2 µM) | 8 µg/mL (≈ 6.6 µM) | CCC(=O)Nc1ccc(C[C@@H]2NC(=O)[C@H](CC(C)C)NC(=O)[C@H](CCCN)NC(=O)[C@H](C(C)C)NC(=O)[C@@H]3CCCN3C(=O)[C@H](Cc3ccccc3)NC(=O)[C@H](CC(C)C)NC(=O)[C@H](CCCN)NC(=O)[C@H](C(C)C)NC(=O)[C@@H]3CCCN3C2=O)cc1 (cyclo(FPV[Orn]L[Phe(4-NH2)](Propionyl)PV[Orn]L))
16 µg/mL (≈ 13.5 µM) | 16 µg/mL (≈ 13.5 µM) | 32 µg/mL (≈ 27 µM) | 64 µg/mL (≈ 53.9 µM) | > 64 µg/mL | > 64 µg/mL | 32 µg/mL (≈ 27 µM) | 32 µg/mL (≈ 27 µM) | 16 µg/mL (≈ 13.5 µM) | 16 µg/mL (≈ 13.5 µM) | 16 µg/mL (≈ 13.5 µM) | CC(C)C[C@@H]1NC(=O)[C@H](CCCN)NC(=O)[C@H](C(C)C)NC(=O)[C@@H]2CCCN2C(=O)[C@H](Cc2ccccc2)NC(=O)[C@H](CC(C)C)NC(=O)[C@H](CCCN)NC(=O)[C@H](C(C)C)NC(=O)[C@@H]2CCCN2C(=O)[C@H](Cc2ccc([N+](=O)[O-])cc2)NC1=O (cyclo(FPV[Orn]L[Phe(4-NO2)]PV[Orn]L))

From ChEMBL document CHEMBL1152538, “Synthesis and biological evaluation of asymmetric gramicidin S analogues containing modified D-phenylalanine residues” (Bioorg Med Chem, 2009)
